This is an account of results in the RNAGym collection of RNA variant scans (doi:10.1126/science.aae0568).

This sample holds only a part of the variants without activity.

B1: tRNA (parent)
chain: GUUCCGUUGGCGUAAUGGUAACGCGUCUCCCUCCUAAGGAGAAGACUGCGGGUUCGAGUCCCGUACGGAACG

The variants in the series derive from B1. As to the kind of experiment: yeast fitness relative to wild type (ratio to wild type); higher = fitter; tRNA-Arg(CCU), competitive growth, 37 C, YPD. Summed up: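 Variants of the tRNA-Arg(CCU) gene were chemically synthesised with a 3% per-site mutation rate across 69 sites and placed at the native genomic locus in Saccharomyces cerevisiae. Six parallel replicates of the pooled strains were competed in YPD at 37°C for 24 hours, and gene amplicons from the start and end populations were read by 100-nucleotide paired-end sequencing. Darwinian fitness relative to wild type was derived from changes in genotype frequencies. Genotypes required ≥ 100 starting reads, and estimates < 0.5 were set to 0.5.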
Consider C5G C24G C29A A43U G68C, for which the yeast fitness was at most 0.5.
To C5G C11U A37U belongs at most 0.5.
To C5G A40U G58C belongs 0.732.
The value for C5G A69G was 0.902; that for C5G A69U was 0.894.
In the case of C5G A69C, the yeast fitness worked out at 0.932.
To C5G A20G U53A G67A belongs at most 0.5.
On to C5G A70G, for which the yeast fitness is 0.848.
The value for C5G C24U C33U C34U G44A C62G was at most 0.5; that for C5G C11G A14C U35G A45C U47C U64A was at most 0.5.
The value for C5G C31A G67C was 0.62.
To C5G A36U U54C belongs at most 0.5.
On to C5G A20U A21G C22G U35A G44A C55U C60G U64A G67A, for which the yeast fitness worked out at 0.649.
For C5G A15G U16A A20G U28A C30A C33A A36U A69U, the yeast fitness is at most 0.5.
Turning to C5G A15G U16A A20G U28A C30A C33A A36U A69C, the yeast fitness amounted to 0.578.
C5G C29U A43C U54G C60G C62U: the yeast fitness is at most 0.5.
To C5G A42G C61A G63C belongs at most 0.5; to C5G A36G G68U, 0.525; to C5G A36G G68C, 0.596.
The value for C5G C29G C34U was at most 0.5; that for C5G C33A A57G was 0.59.
The value for C5G A20U A70C was 0.68; that for C5G A15G A42C was 0.544; that for C5G C31U U32C U54G C55U C61U was at most 0.5.
For the variant C5G A36U C62U, the yeast fitness is at most 0.5.
The value for C5G C11A C22G A36U G63A was at most 0.5; that for C5G A15G C27G U28A U32A A45G C46U was 0.573; that for C5G C29U C33U G39C was 0.724.
The value for C5G C34A A37U G44A G51A C55A was 0.654.
Turning to C5G A15G A36G A43G G56A, the yeast fitness is at most 0.5.
To C5G C11U G67C belongs 0.699; to C5G C27G, 0.81.
Regarding C5G C11G G44A G50C U54C C61U A69U A70C, the yeast fitness is at most 0.5.
To C5G A37C G51C A57G belongs 0.598.
To C5G C31U C60U A69G belongs at most 0.5.
To C5G A15U G41A G58A belongs at most 0.5.
Turning to C5G A15G U16A A20G U28A C30A C33A A36U A70U, the yeast fitness is at most 0.5.
To C5G C24G G41C belongs at most 0.5; to C5G C27G G38C G56C, at most 0.5; to C5G A20G A42G C66G, at most 0.5.
To C5G A21G U59A A69C A70C belongs at most 0.5; to C5G C29A U32G, at most 0.5.
To C5G A21U C33U G50A belongs 0.835.
For C5G C31U G58C C62A, the yeast fitness was at most 0.5.
With C5G C11U A42G C49U C66U G67A, the yeast fitness was at most 0.5.
The value for C5G C27U A36U C60G was at most 0.5.
The value for C5G A15U C24A was 0.654; that for C5G A42G A69C was 0.568; that for C5G C34A A37U G44A G51A C55A A57U was at most 0.5.
On to C5G C34G, for which the yeast fitness is 0.62.
With C5G A15U G58A G67A, the yeast fitness worked out at 0.626.
In the case of C5G C11U A37C A43G G50A, the yeast fitness was at most 0.5.
To C5G A20G A42U belongs 0.66; to C5G C34G C62G, 0.59.
To C5G C22A A42C belongs at most 0.5; to C5G C22U A36G A65C, at most 0.5.
To C5G A20C C29G belongs 0.538; to C5G C30U, 0.799.
As to C5G C11U C61G, the yeast fitness was at most 0.5.
Turning to C5G C11G C62U, the yeast fitness is at most 0.5.
The value for C5G A37U G67A was at most 0.5; that for C5G A20G C31A was at most 0.5; that for C5G C24G C61A C62A G68C was 0.69.
The value for C5G A20G A36C G50A G51A A69C was at most 0.5; that for C5G A40U G44A C61A was 0.567; that for C5G A15U G41C C55A was at most 0.5.
The value for C5G C29A U59A was at most 0.5.
Consider C5G A40G U54A, for which the yeast fitness was 0.579.
Regarding C5G A36C G41C, the yeast fitness is at most 0.5.
The value for C5G C11U A37C C49U C60A C66G was 0.685; that for C5G C29G A65G was 0.565; that for C5G C31A A37C G48A G58C was 0.565.
The value for C5G C24G A45C A70U was at most 0.5; that for C5G C27G A65C A70C was 0.552.
To C5G C27U G56A belongs 0.619; to C5G C22G U28A C31G C55A G68C, 0.551.
As for C5G A20U G41C, the yeast fitness was at most 0.5.
On to C5G A36U C61U A65C G67A G68A, for which the yeast fitness is at most 0.5.
The value for C5G C27U G41C U53C was at most 0.5; that for C5G C33U A57G was at most 0.5; that for C5G A42C G48A was 0.587.
The value for C5G A20U C66U A69U was at most 0.5.
The value for C5G C30G G56A G58C C61G was at most 0.5; that for C5G C30U C31G C61A A69U was at most 0.5.
Consider C5G C27G C30U G51C C55A, for which the yeast fitness is at most 0.5.
As for C5G A40G A57G, the yeast fitness is at most 0.5.
Take C5G C11U A37C A57G: the yeast fitness was at most 0.5.
Turning to C5G C11A A15G G18A C30G U54C, the yeast fitness is at most 0.5.
To C5G C22G G56A belongs 0.788; to C5G C24U C33U C46A, at most 0.5; to C5G A20U A37G, at most 0.5.
With C5G A15G U28C C30U A69U, the yeast fitness is at most 0.5.
The value for C5G A42G C60G C61G was 0.669; that for C5G A15G U28C A45C was at most 0.5.
To C5G A20G belongs 0.965; to C5G A43U A69U, 0.62; to C5G A15G U16A A20G U28A C30A C33A A36U G50A C66U, at most 0.5.
To C5G C27U A43U belongs 0.54; to C5G C22U C27U G41C A57C, 0.542.
As to C5G C11U A70C, the yeast fitness is at most 0.5.
With C5G C22A A69C, the yeast fitness amounted to 0.603.
The value for C5G C31G G52C U54A C62G was 0.5.
To C5G A21C A69C belongs at most 0.5; to C5G A43U G48C, 0.602.
C5G C34G C62A G63A: the yeast fitness is at most 0.5.
The value for C5G A20G C22G C29G was at most 0.5; that for C5G C24U C31A was at most 0.5; that for C5G C29G A36U was at most 0.5.
To C5G C30A A36G C61A belongs 0.592; to C5G A57G, 0.882; to C5G A57U, 0.735.
To C5G C22A A42U G48A C62A belongs at most 0.5; to C5G C27G A43G, at most 0.5; to C5G C27G C61U, at most 0.5.
For the variant C5G C31U A36C G38A G50A, the yeast fitness was at most 0.5.
In the case of C5G C30U C34U A37U G68C, the yeast fitness was at most 0.5.
To C5G A21U C49U belongs at most 0.5; to C5G C33A G41C A65C, at most 0.5.
The value for C5G A36U G52C G67U A69U was at most 0.5.
To C5G A37C C61U belongs at most 0.5; to C5G C31U G63A, 0.683.
Regarding C5G C29G C33A, the yeast fitness is at most 0.5.
To C5G A21C C29U C31G A43U A65U belongs at most 0.5; to C5G A15G U28A A57C C66G, at most 0.5.
The value for C5G C33G C55U was 0.875; that for C5G C11G C30U C31U A57G was 0.8; that for C5G C30G G67C was 0.543.
The value for C5G A37U C46U A69C was at most 0.5; that for C5G A20U C46U was 0.601.
For C5G C30A A42C, the yeast fitness is at most 0.5.
To C5G C24G C31U C61A belongs at most 0.5; to C5G A36U G67A, 0.571; to C5G A21G U32C, 0.63.
The value for C5G A21C was 0.636.
The value for C5G C11A A20U C29A A37C was at most 0.5; that for C5G C22G C31A C49G G63C A69U was at most 0.5.
C5G A15G A36G A43G: the yeast fitness came out at 0.593.
With C5G C27G G44C U59A, the yeast fitness was at most 0.5.
To C5G C11U U19C G41C belongs 0.536.
The value for C5G A20C C34G was at most 0.5; that for C5G C27G C34G was at most 0.5.
Turning to C5G C27U G63A, the yeast fitness was at most 0.5.
Turning to C5G C11G A15U C55A, the yeast fitness was at most 0.5.
The value for C5G A45U C61U C66U was at most 0.5; that for C5G C11G A14U A15U G56A U59G was at most 0.5.
To C5G C22G U47A A70C belongs at most 0.5; to C5G C33U G56C, 0.575.
To C5G C29U A37G C66U belongs 0.536; to C5G A42C G68U, 0.593; to C5G A57G C66A, 0.564.
As for C5G A15G U16A A20G U28A C30A C33A A36U, the yeast fitness turned out to be 0.553.
The value for C5G C11U G17A A20C C49G was at most 0.5; that for C5G A21U C55U was 0.6; that for C5G A36G was 1.01.
To C5G A36U belongs 0.583; to C5G A36C, 0.772.
To C5G A20U U54A belongs at most 0.5.
C5G A21G U64C: the yeast fitness is 0.723.
For the variant C5G A37G G41C, the yeast fitness was at most 0.5.
Turning to C5G A43G A69U, the yeast fitness is 0.762.
To C5G C11U A37C U64C belongs 0.609.
The value for C5G C29U A70C was 0.527.
To C5G A20G C30A C34G belongs at most 0.5; to C5G A20U G51C, at most 0.5; to C5G A43G, 0.746.
As for C5G A42G A70C, the yeast fitness was found to be 0.805.
To C5G A20U C31G belongs at most 0.5.
